# Active and inactive are the calls of the source. No cut-off for these calls is given here.
# Experiments:
# [1] = target: Serine/threonine-protein kinase 32B (Homo sapiens) (UniProt Q9NY57); test: Inhibition of YANK2 assessed as residual activity at 10 uM relative to control
# [2] = target: Death-associated protein kinase 1 (Homo sapiens) (UniProt P53355); test: Inhibition of DAPK1 assessed as residual activity at 10 uM relative to control
# Outline: (§1)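 Competition kinase-binding assay (KINOMEscan) across a non-redundant panel of 329 kinases beyond the radiometric panel; residual binding expressed relative to control.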
# [3] = target: Casein kinase II subunit alpha' (Homo sapiens) (UniProt P19784); test: Inhibition of CSNK2A2 assessed as residual activity at 10 uM relative to control; outline: as §1
# [4] = target: Casein kinase I isoform gamma-3 (Homo sapiens) (UniProt Q9Y6M4); test: Inhibition of CSNK1G3 assessed as residual activity at 10 uM relative to control; outline: as §1
# [5] = target: Dual specificity protein kinase CLK1 (Homo sapiens) (UniProt P49759); test: Inhibition of CLK1 assessed as residual activity at 10 uM relative to control
# [6] = target: Serine/threonine-protein kinase SBK1 (Homo sapiens) (UniProt Q52WX2); test: Inhibition of SBK1 assessed as residual activity at 10 uM relative to control
# [7] = target: Mitogen-activated protein kinase kinase kinase 9 (Homo sapiens) (UniProt P80192); test: Inhibition of MLK1 assessed as residual activity at 1 uM
# [8] = target: Glycogen synthase kinase-3 beta (Homo sapiens) (UniProt P49841); test: Inhibition of GSK3b assessed as residual activity at 1 uM
# Outline: (§2)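 Radioactivity-based enzymatic activity assay of the named kinase, run as part of a 131-kinase specificity panel at the National Centre for Protein Kinase Profiling (Dundee). Residual activity was read at the stated single inhibitor concentration.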
# [9] = target: Serine/threonine-protein kinase LATS2 (Homo sapiens) (UniProt Q9NRM7); test: Inhibition of LATS2 assessed as residual activity at 10 uM relative to control
# [10] = target: Mitogen-activated protein kinase 10 (Homo sapiens) (UniProt P53779); test: Inhibition of JNK3 assessed as residual activity at 10 uM relative to control
# [11] = target: Ribosomal protein S6 kinase alpha-6 (Homo sapiens) (UniProt Q9UK32); test: Inhibition of RSK4 N-terminal domain 1 assessed as residual activity at 10 uM relative to control
# [12] = target: Rho-associated protein kinase 1 (Homo sapiens) (UniProt Q13464); test: Inhibition of ROCK1 assessed as residual activity at 10 uM relative to control
# [13] = target: BMP-2-inducible protein kinase (Homo sapiens) (UniProt Q9NSY1); test: Inhibition of BIKE assessed as residual activity at 10 uM relative to control
# [14] = target: Tyrosine-protein kinase receptor UFO (Homo sapiens) (UniProt P30530); test: Inhibition of AXL assessed as residual activity at 10 uM relative to control
# [15] = target: Serine/threonine-protein kinase D2 (Homo sapiens) (UniProt Q9BZL6); test: Inhibition of PRKD2 assessed as residual activity at 10 uM relative to control
# Mus musculus = test: Inhibition of LRRK2 in mouse assessed as inhibition of Ser910 autophosphorylation in kidney at 100 mg/kg, ip by immunoblot method; format: functional, organism-based; design: dose 100 mg/kg
# [16] = target: Tyrosine-protein kinase CSK (Homo sapiens) (UniProt P41240); test: Inhibition of CSK assessed as residual activity at 1 uM
# Outline: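 Radioactivity-based enzymatic assay against a panel of 131 kinases (Dundee profiling). Activity remaining was measured with compound present at the stated concentration.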
# [17] = target: Cyclin-dependent kinase 2/cyclin A (Homo sapiens) (UniProt P24941+P20248+P78396); test: Inhibition of CDK2-Cyclin A assessed as residual activity at 1 uM; format: protein-complex assay
# [18] = Inhibition of PHK assessed as residual activity at 10 uM
# [19] = target: Insulin-like growth factor 1 receptor (Homo sapiens) (UniProt P08069); test: Inhibition of IGF-1R assessed as residual activity at 10 uM; outline: as §2
# [20] = target: Mitogen-activated protein kinase 1 (Homo sapiens) (UniProt P28482); test: Inhibition of ERK2 assessed as residual activity at 10 uM relative to control
# [21] = target: Ephrin type-B receptor 6 (Homo sapiens) (UniProt O15197); test: Inhibition of EPHB6 assessed as residual activity at 10 uM relative to control; outline: as §1
# [22] = target: T1, Mitogen-activated protein kinase kinase kinase 7 (Homo sapiens) (UniProt O43318); test: Inhibition of TAK1 assessed as residual activity at 1 uM
# T1 sequence (whole entry): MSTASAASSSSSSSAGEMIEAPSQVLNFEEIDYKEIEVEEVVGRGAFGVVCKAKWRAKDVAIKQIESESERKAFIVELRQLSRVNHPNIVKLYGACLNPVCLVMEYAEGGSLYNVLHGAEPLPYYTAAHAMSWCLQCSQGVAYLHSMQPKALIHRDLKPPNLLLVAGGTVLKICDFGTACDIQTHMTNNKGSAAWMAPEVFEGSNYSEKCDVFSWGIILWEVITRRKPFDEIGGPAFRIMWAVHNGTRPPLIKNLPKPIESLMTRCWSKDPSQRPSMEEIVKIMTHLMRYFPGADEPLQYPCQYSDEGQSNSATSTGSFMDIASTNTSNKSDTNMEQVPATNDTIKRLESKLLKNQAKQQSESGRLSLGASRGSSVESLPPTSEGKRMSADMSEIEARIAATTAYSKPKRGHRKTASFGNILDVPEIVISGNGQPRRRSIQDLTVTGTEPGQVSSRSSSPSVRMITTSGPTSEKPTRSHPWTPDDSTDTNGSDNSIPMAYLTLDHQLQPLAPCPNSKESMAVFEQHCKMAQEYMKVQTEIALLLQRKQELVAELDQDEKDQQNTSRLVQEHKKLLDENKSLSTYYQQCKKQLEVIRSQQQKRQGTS
# Plasma = test: AUClast in Swiss albino mouse plasma at 1 mg/kg, iv; format: ADME, organism-based; design: time 0 - last, dose 1 mg/kg, route intravenous; conditions: in vivo
# Outline: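 Male Swiss Albino mice, single dose given intravenously (1 mg/kg) or orally (10 mg/kg). Drug measured in plasma and brain, with AUClast taken for each. The brain/plasma ratio is based on AUClast, and oral bioavailability is derived from the IV and PO plasma data.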
# [23] = target: Cyclin-dependent kinase 18 (Homo sapiens) (UniProt Q07002); test: Inhibition of PCTK3 assessed as residual activity at 10 uM relative to control
# [24] = target: Cyclin-dependent kinase 17 (Homo sapiens) (UniProt Q00537); test: Inhibition of PCTK2 assessed as residual activity at 10 uM relative to control
# [25] = target: Mitogen-activated protein kinase 13 (Homo sapiens) (UniProt O15264); test: Inhibition of p38-delta assessed as residual activity at 10 uM relative to control
# [26] = target: Serine/threonine-protein kinase 24 (Homo sapiens) (UniProt Q9Y6E0); test: Inhibition of MST3 assessed as residual activity at 10 uM relative to control
# [27] = target: Leucine-rich repeat serine/threonine-protein kinase 2 (Homo sapiens) (UniProt Q5S007); conditions: HEK293, 0.3 to 1 uM
# Chain of Leucine-rich repeat serine/threonine-protein kinase 2 (Homo sapiens) (Q5S007 whole entry): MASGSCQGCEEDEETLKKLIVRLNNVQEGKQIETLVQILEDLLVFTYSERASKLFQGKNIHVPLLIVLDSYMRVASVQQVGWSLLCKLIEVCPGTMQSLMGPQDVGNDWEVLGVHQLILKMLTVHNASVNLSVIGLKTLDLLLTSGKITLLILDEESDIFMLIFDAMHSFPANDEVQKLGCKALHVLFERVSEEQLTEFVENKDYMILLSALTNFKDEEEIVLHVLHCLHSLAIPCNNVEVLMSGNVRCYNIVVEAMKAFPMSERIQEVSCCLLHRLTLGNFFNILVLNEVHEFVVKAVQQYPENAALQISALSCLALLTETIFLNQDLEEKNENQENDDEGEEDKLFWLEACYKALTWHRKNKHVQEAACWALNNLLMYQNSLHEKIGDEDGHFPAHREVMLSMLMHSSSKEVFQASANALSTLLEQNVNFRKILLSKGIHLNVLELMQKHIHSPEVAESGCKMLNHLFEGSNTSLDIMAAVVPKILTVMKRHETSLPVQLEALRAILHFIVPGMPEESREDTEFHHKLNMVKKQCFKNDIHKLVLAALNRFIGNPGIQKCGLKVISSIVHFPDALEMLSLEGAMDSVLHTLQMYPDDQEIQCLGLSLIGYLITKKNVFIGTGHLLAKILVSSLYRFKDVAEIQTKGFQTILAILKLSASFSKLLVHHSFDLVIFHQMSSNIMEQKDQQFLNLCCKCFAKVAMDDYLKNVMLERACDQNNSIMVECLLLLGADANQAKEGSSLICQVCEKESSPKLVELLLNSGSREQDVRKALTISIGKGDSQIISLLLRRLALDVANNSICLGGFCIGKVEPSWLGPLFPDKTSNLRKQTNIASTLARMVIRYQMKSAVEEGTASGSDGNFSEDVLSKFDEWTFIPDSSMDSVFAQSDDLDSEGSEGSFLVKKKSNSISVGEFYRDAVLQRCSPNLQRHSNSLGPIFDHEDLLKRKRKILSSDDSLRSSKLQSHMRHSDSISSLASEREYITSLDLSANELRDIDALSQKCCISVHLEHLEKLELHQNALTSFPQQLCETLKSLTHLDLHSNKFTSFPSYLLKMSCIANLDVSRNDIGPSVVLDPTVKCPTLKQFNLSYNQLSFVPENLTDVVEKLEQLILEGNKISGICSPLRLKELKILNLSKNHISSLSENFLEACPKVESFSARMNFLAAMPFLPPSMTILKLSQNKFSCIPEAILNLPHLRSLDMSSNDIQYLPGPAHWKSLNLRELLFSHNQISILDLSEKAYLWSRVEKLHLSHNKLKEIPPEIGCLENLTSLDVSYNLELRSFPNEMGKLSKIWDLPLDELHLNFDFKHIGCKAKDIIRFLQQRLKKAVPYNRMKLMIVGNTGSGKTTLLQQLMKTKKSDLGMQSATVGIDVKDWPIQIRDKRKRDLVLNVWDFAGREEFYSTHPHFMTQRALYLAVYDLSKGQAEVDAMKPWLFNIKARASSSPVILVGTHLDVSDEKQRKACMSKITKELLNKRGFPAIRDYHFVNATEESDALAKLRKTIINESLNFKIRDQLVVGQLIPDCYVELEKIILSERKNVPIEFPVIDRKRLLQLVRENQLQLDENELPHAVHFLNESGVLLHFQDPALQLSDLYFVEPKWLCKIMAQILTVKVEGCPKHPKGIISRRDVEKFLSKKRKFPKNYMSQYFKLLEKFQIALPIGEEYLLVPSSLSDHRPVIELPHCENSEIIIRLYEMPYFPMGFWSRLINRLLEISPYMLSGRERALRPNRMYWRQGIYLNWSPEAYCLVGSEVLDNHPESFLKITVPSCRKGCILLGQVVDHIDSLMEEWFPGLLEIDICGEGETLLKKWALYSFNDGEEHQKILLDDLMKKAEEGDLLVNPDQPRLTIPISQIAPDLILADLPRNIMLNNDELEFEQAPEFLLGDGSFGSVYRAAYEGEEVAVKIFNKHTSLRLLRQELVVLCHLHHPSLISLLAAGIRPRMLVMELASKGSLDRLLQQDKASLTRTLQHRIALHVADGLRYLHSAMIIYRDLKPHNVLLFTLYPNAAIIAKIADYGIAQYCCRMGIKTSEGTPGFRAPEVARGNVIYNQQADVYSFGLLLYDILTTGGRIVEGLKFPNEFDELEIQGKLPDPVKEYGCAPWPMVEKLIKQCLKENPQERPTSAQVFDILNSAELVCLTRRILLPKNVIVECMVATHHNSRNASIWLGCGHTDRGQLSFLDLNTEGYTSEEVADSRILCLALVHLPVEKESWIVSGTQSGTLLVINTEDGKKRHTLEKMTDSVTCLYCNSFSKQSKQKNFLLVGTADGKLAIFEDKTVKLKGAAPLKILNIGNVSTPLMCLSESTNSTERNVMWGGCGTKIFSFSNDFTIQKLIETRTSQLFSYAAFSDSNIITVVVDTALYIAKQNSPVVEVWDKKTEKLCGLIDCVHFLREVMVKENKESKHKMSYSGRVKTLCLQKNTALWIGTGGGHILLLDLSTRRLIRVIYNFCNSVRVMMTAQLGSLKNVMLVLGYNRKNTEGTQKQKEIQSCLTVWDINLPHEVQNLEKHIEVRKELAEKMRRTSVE
# Chain of Mitogen-activated protein kinase 10 (Homo sapiens) (P53779 whole entry, the tested form may be a part): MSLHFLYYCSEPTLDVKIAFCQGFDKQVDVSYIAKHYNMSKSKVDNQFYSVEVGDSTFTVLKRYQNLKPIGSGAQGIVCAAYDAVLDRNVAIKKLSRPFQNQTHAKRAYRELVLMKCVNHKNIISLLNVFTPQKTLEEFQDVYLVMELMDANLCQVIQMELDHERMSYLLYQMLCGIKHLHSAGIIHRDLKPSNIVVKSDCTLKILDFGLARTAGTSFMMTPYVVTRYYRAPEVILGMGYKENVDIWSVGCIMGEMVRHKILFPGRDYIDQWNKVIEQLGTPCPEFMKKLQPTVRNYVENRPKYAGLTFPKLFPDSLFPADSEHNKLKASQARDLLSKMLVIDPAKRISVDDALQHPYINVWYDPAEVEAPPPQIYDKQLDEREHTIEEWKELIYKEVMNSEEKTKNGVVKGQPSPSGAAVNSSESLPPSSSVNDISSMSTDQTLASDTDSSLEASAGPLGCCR
# Chain of Casein kinase II subunit alpha' (Homo sapiens) (P19784 whole entry, looked up, canonical isoform): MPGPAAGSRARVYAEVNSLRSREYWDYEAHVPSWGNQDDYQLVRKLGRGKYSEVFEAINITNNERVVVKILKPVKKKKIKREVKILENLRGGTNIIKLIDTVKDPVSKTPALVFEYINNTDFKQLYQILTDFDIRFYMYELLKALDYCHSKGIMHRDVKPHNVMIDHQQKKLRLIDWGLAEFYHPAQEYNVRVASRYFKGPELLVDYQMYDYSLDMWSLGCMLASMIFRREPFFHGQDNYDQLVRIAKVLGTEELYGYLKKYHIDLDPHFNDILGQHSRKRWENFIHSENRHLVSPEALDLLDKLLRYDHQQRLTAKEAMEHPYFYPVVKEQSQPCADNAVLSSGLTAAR
# Chain of Tyrosine-protein kinase CSK (Homo sapiens) (P41240 2-450 limits assumed): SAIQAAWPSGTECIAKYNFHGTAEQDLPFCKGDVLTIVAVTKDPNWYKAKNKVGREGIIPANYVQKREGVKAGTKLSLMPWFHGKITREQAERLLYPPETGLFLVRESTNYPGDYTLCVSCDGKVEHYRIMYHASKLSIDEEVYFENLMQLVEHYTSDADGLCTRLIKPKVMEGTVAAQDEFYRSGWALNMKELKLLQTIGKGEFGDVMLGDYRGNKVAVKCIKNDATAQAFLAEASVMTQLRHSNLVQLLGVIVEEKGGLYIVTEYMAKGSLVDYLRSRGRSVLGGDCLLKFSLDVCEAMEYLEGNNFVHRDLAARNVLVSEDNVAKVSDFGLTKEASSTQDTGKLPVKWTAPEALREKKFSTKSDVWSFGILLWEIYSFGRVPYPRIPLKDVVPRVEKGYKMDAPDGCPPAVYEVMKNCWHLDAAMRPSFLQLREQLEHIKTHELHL
# Chain of Cyclin-dependent kinase 18 (Homo sapiens) (Q07002 whole entry): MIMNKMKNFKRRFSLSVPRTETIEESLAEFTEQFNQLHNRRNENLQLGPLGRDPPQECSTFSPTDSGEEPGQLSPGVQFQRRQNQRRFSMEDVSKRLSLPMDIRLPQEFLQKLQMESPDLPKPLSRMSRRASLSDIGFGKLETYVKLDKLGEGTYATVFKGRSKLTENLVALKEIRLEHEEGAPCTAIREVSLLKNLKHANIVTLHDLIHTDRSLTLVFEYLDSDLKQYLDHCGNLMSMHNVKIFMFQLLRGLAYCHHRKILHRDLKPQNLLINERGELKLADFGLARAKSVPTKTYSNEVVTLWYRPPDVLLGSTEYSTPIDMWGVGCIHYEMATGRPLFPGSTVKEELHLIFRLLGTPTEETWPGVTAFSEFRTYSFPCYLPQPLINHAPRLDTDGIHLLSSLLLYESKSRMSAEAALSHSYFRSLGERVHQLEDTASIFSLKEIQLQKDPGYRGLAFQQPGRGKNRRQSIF
# Chain of Serine/threonine-protein kinase 32B (Homo sapiens) (Q9NY57 whole entry): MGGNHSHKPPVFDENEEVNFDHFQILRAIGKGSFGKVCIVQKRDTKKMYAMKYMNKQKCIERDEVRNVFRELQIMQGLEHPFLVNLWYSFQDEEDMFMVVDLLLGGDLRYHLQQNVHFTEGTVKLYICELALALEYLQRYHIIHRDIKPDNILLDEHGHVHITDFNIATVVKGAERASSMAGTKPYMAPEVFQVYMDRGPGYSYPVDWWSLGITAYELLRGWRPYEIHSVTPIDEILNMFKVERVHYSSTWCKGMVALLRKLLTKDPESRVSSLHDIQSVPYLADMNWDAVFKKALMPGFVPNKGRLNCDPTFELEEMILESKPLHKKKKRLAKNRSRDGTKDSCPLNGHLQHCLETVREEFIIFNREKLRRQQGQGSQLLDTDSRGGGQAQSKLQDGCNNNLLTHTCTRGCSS
# Chain of Mitogen-activated protein kinase 13 (Homo sapiens) (O15264 whole entry): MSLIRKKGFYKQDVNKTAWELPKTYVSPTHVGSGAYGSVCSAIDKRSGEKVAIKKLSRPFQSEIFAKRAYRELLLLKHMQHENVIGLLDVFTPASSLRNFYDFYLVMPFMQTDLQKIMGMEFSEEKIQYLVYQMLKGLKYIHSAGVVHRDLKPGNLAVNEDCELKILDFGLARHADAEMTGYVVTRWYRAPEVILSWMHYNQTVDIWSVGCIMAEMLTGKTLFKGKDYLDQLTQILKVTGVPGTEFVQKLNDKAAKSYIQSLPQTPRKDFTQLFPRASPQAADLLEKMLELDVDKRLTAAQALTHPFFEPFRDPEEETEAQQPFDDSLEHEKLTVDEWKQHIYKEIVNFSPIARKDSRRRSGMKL
smiles,measurement,setting,value
O=C(Nc1cccnc1)c1cc(-c2ccnc(F)c2)ccc1OCc1ccccc1,Activity,[1],79%
same,Activity,[2],40%
same,Activity,[3],70%
same,Activity,[4],26%
same,Activity,[5],66%
same,Activity,[6],46%
same,Activity,[7],69%
same,Activity,[8],119%
same,Activity,[9],32%
same,Activity,[10],52%
same,Activity,[11],71%
same,Activity,[12],38%
same,Activity,[13],65%
same,Activity,[14],46%
same,Activity,[15],74%
same,inhibition,Mus musculus,Active
same,Activity,[16],104%
same,Activity,[17],113%
same,Activity,[18],75%
same,Activity,[19],117%
same,Activity,[20],44%
same,Activity,[21],61%
same,Activity,[22],108%
same,AUClast,Plasma,519.6 ng·h/mL
same,Activity,[23],58%
same,Activity,[24],75%
same,Activity,[25],75%
same,Activity,[26],63%
same,inhibition,[27],Active

# From ChEMBL document CHEMBL2203081 (Bioorg Med Chem Lett, 2012)
